Assays:
NB-4 = test: Concentration of compound required for inhibition of (NB4) human promyelocytic leukemia cell growth by 50%; type: functional, cell-based
Summary of the method: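 Leukemia cells exposed to drug for 24 h; growth inhibition assessed by cell counting at 72 h. IC50 = concentration reducing cell number 50% versus untreated control. Where SD is given, mean of three independent experiments.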

[1] = Concentration of compound required for inhibition of (IGROV-1/Pt1) human cisplatin resistant ovarian carcinoma cell growth by 50%; type: functional
Summary of the method: (§1)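 Ovarian carcinoma cells in log-phase growth seeded in duplicate; drug added 24 h after seeding, cells harvested after 72 h of exposure and counted with a cell counter. IC50 = concentration giving 50% fewer cells than untreated control. Where SD is reported, mean of three independent experiments.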

IGROV-1 [2] = test: Concentration of compound required for inhibition of (IGROV-1) human ovarian carcinoma cell growth by 50%; type: functional, cell-based; summary of the method: as §1
IGROV-1 [3] = test: Percent level of apoptosis induced by 72 hr of exposure with IC80 in (IGROV-1) human ovarian carcinoma cells; type: functional
[4] = Percent level of apoptosis induced by 72 hr of exposure with IC80 in (IGROV-1/Pt1) human cisplatin resistant ovarian carcinoma cells; type: functional
[5] = Effective concentration against retinoic acid receptor alpha in COS-7 cells co-expressing DR5-tk-CAT reporter; type: cell-based
Summary of the method: (§2)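 COS-7 cells transfected with the relevant RAR isoform (alpha, beta or gamma) plus a DR5-tk-CAT reporter. 24 h post-transfection, cells treated 24 h with increasing compound concentrations. CAT activity measured in cell extracts, normalized to a beta-galactosidase transfection control.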

[6] = biological target: T1, Retinoic acid receptor beta (Homo sapiens, UniProt P10826); test: Effective concentration against retinoic acid receptor beta in COS-7 cells co-expressing DR5-tk-CAT reporter; type: cell-based; summary of the method: as §2
T1 sequence (P10826 whole entry): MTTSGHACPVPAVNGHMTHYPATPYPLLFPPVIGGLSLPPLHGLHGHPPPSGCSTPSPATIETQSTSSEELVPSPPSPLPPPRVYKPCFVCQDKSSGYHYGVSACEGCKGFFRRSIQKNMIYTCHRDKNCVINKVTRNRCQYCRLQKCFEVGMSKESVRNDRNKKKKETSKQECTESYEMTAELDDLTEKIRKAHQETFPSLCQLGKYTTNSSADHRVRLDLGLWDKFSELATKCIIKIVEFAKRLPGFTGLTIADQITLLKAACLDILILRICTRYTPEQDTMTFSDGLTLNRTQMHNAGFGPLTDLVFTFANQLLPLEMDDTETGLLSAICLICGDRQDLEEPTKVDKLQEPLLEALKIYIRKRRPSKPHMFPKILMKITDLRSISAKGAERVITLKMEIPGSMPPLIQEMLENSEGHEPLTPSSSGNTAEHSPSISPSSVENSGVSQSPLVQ

[7] = Effective concentration against retinoic acid receptor gamma in COS-7 cells co-expressing DR5-tk-CAT reporter; type: cell-based; summary of the method: as §2
[8] = Effective concentration against retinoic acid receptor alpha in COS-7 cells co-expressing DR5-tk-CAT reporter; value range (5.6-59.1); type: cell-based; summary of the method: as §2
[9] = Effective concentration against retinoic acid receptor gamma in COS-7 cells co-expressing DR5-tk-CAT reporter; value range (0.6-1.5); type: cell-based; summary of the method: as §2
[10] = biological target: T1, Retinoic acid receptor beta; test: Effective concentration against retinoic acid receptor beta in COS-7 cells co-expressing DR5-tk-CAT reporter; value range (7.5-41.1); type: cell-based; summary of the method: as §2
[11] = biological target: T1, Retinoic acid receptor beta; test: Effective concentration against retinoic acid receptor beta in COS-7 cells co-expressing DR5-tk-CAT reporter; value range (3.9-7.2); type: cell-based; summary of the method: as §2
[12] = Effective concentration against retinoic acid receptor gamma in COS-7 cells co-expressing DR5-tk-CAT reporter; value range (0.1-0.5); type: cell-based; summary of the method: as §2
[13] = Effective concentration against retinoic acid receptor alpha in COS-7 cells co-expressing DR5-tk-CAT reporter; value range (4.6-8.9); type: cell-based; summary of the method: as §2
[14] = biological target: T1, Retinoic acid receptor beta; test: Effective concentration against retinoic acid receptor beta in COS-7 cells co-expressing DR5-tk-CAT reporter; value range (6.1-9.8); type: cell-based; summary of the method: as §2
[15] = Effective concentration against retinoic acid receptor alpha in COS-7 cells co-expressing DR5-tk-CAT reporter; value range (13.9-29.7); type: cell-based; summary of the method: as §2
[16] = Effective concentration against retinoic acid receptor gamma in COS-7 cells co-expressing DR5-tk-CAT reporter; value range (0.8-2.4); type: cell-based; summary of the method: as §2
[17] = biological target: T1, Retinoic acid receptor beta; test: Effective concentration against retinoic acid receptor beta in COS-7 cells co-expressing DR5-tk-CAT reporter; value range (0.1-0.3); type: cell-based
[18] = Effective concentration against retinoic acid receptor alpha in COS-7 cells co-expressing DR5-tk-CAT reporter; value range (0.1-0.4); type: cell-based; summary of the method: as §2
[19] = Effective concentration against retinoic acid receptor gamma in COS-7 cells co-expressing DR5-tk-CAT reporter; value range (0.1-0.3); type: cell-based; summary of the method: as §2

| SMILES | IC50 (NB-4) [µM] | IC50 [1] [µM] | IC50 (IGROV-1 [2]) [µM] | Apoptosis (IGROV-1 [3]) [%] | other results |
| --- | --- | --- | --- | --- | --- |
| O=C(O)/C=C/c1ccc(-c2ccc(O)c(C34CC5CC(CC(C5)C3)C4)c2)c(Cl)c1 | 0.2 | 0.73 | 0.58 | 74 |  |
| COC(=O)/C=C/c1ccc(-c2ccc(O)c(C34CC5CC(CC(C5)C3)C4)c2)cc1 | 18.2 | 3.5 | 0.61 |  |  |
| O=C(O)/C=C/c1ccc2c(ccc3cc(O)c(C45CC6CC(CC(C6)C4)C5)cc32)c1 | 1.5 | 2.1 | 2.2 |  |  |
| O=P(O)(O)/C=C/c1ccc(-c2ccc(O)c(C34CC5CC(CC(C5)C3)C4)c2)cc1 | > 200 | > 20 | > 20 |  |  |
| C/C(=C\c1ccc(-c2ccc(O)c(C34CC5CC(CC(C5)C3)C4)c2)cc1)C(=O)O | 2.3 | 10 | 7.19 |  |  |
| O=C(O)/C=C/c1ccc(-c2ccc(O)cc2)cc1 | 78.7 | 156 | 89 | 3 | Apoptosis [4]: 1%; EC50 [5]: > 100 µM; EC50 [6]: > 100 µM; EC50 [7]: > 100 µM |
| CC(C)(C)c1cc(-c2ccc(/C=C/C(=O)O)cc2)ccc1O | 42.3 | 30 | 30 |  |  |
| Nc1ccccc1NC(=O)/C=C/c1ccc(-c2ccc(O)c(C34CC5CC(CC(C5)C3)C4)c2)cc1 | 1.8 | 2 | 2.1 | 8 | EC50 [8]: 18.2 µM; EC50 [9]: 0.9 µM; EC50 [10]: 17.6 µM |
| O=C(O)C#Cc1ccc(-c2ccc(O)c(C34CC5CC(CC(C5)C3)C4)c2)cc1 | 1.2 | 1.52 | 1.15 | 52 |  |
| O=C(O)/C=C/c1ccc(-c2ccc(O)c(CC3CCCCC3)c2)cc1 | 2.2 | 2.3 | 2.58 | 25 | Apoptosis [4]: 9%; EC50 [11]: 5.3 µM; EC50 [12]: 0.2 µM; EC50 [13]: 6.4 µM |
| CC1(c2cc(-c3ccc(/C=C/C(=O)O)cc3)ccc2O)CCCCCCCCCCC1 |  |  | 3.57 |  |  |
| O=C(O)c1ccc(-c2ccc(O)c(C34CC5CC(CC(C5)C3)C4)c2)cc1 | 35.2 | > 3 | > 3 |  |  |
| O=C(/C=C/c1ccc(-c2ccc(O)c(C34CC5CC(CC(C5)C3)C4)c2)cc1)Nc1ccc(O)cc1 | 2 | 10.5 | 6.6 | 2 | EC50 [14]: 7.7 µM; EC50 [15]: 20.3 µM; EC50 [16]: 1.4 µM |
| O=C(O)/C=C/c1ccc(-c2ccc(O)c(-c3ccccc3)c2)cc1 | 45.3 | 12.5 | 19 | 7 | Apoptosis [4]: 1%; EC50 [5]: > 100 µM; EC50 [6]: > 100 µM; EC50 [7]: > 100 µM |
| CCOP(=O)(/C=C/c1ccc(-c2ccc(O)c(C34CC5CC(CC(C5)C3)C4)c2)cc1)OCC | 1.7 | > 20 | 19.7 |  |  |
| O=C(O)/C=C/c1ccc(-c2ccc(O)c(Cl)c2)cc1 |  |  | 26 |  |  |
| OC/C=C/c1ccc(-c2ccc(O)c(C34CC5CC(CC(C5)C3)C4)c2)cc1 | 9.1 | 10.6 | 10.8 |  |  |
| O=C(O)/C(F)=C/c1ccc(-c2ccc(O)c(C34CC5CC(CC(C5)C3)C4)c2)cc1 | 0.081 | 0.63 | 0.37 |  |  |
| O=Cc1cc(/C=C/C(=O)O)ccc1-c1ccc(O)c(C23CC4CC(CC(C4)C2)C3)c1 | 1.05 | 2.63 | 1.28 | 44 |  |
| O=C(O)C1CC1c1ccc(-c2ccc(O)c(C34CC5CC(CC(C5)C3)C4)c2)cc1 (stereo not given) | 39.4 | > 20 | > 20 |  |  |
| C/C(=C\C(=O)O)c1ccc(-c2ccc(O)c(C34CC5CC(CC(C5)C3)C4)c2)cc1 | 6.7 | 16.6 | 9.97 | 26 |  |
| Cc1cc(O)c(C23CC4CC(CC(C4)C2)C3)cc1-c1ccc(/C=C/C(=O)O)cc1 | 1.7 | 2.92 | 1.14 |  |  |
| O=C(O)/C(F)=C\c1ccc(-c2ccc(O)c(C34CC5CC(CC(C5)C3)C4)c2)cc1 | 22.4 | > 3 | > 3 |  |  |
| O=C(O)/C=C/c1ccc(-c2cc(O)cc(C34CC5CC(CC(C5)C3)C4)c2)cc1 | 1.2 |  | 1.31 |  |  |
| N#C/C=C/c1ccc(-c2ccc(O)c(C34CC5CC(CC(C5)C3)C4)c2)cc1 | 14.3 | 12.7 | 8.3 | 2 |  |
| O=C(O)/C=C/c1ccc(-c2ccc(C34CC5CC(CC(C5)C3)C4)c(O)c2)cc1 | > 10 |  | 6.13 | 23 |  |
| O=C(O)/C=C/c1ccc(-c2ccc(O)c(C34CC5CC(CC(C5)C3)C4)c2)cc1F | 0.17 | 0.43 | 0.2 | 47 |  |
| O=C(O)CCc1ccc(-c2ccc(O)c(C34CC5CC(CC(C5)C3)C4)c2)cc1 | 63.6 | 44.5 | 48.4 | 26 |  |
| O=C(O)/C=C/c1ccc(-c2ccc(O)c(C34CC5CC(CC(C5)C3)C4)c2)cc1 [ADAROTENE] | 0.082 | 0.4 |  | 65 | Apoptosis [4]: 30%; EC50 [17]: 0.2 µM; EC50 [18]: 0.2 µM; EC50 [19]: 0.1 µM |
| O=C(O)c1ccc2cc(-c3ccc(O)c(C45CC6CC(CC(C6)C4)C5)c3)ccc2c1 [O-DEMETHYLATED ADAPALENE] | 0.4 | 0.62 |  | 38 | Apoptosis [4]: 25% |

— ChEMBL document CHEMBL1140337, “Synthesis and structure-activity relationships of a new series of retinoid-related biphenyl-4-ylacrylic acids endowed with antiproliferative and proapoptotic activity” (J Med Chem, 2005)
